Source: ChEMBL document CHEMBL1124186, “Synthesis and evaluation of tylosin-related macrolides modified at the aldehyde function: a new series of orally effective antibiotics” (1988)

What was measured:
Streptococcus pyogenes [1] = test: In vivo effective dose against experimental infections in rodent caused by Streptococcus pyogenes C203 when administered sc; format: functional
Haemophilus influenzae [2] = test: In vitro antimicrobial activity against Haemophilus influenzae.; format: functional
Streptococcus pyogenes [3] = test: In vitro antimicrobial activity against Streptococcus pyogenes C203; format: functional
Streptococcus pyogenes [4] = test: Activity against Streptococcus pyogenes C203 when administered orally; format: functional; details: po
How it was run: (§1)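 Mouse protection test: infected mice were dosed twice, at 1 and 5 h postinfection, either subcutaneously or orally. […] The result is expressed as ED50 in mg/kg × 2.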

Staphylococcus aureus [5] = test: In vitro antimicrobial activity against Staphylococcus aureus X1; format: functional
Streptococcus pyogenes [6] = test: Anti microbial activity against Streptococcus pyogenes; format: functional
Streptococcus pyogenes [7] = test: Activity against Streptococcus pyogenes C203 when administered sc; format: functional; how it was run: as §1
Streptococcus pneumoniae [8] = test: In vitro antimicrobial activity against Streptococcus pneumoniae; format: functional
[9] = tested on: Staphylococcus epidermidis; test: In vitro antimicrobial activity against Staphylococcus epidermidis EPI1; format: functional
Streptococcus pyogenes [10] = test: In vivo effective dose against experimental infections in rodent caused by Streptococcus pyogenes C203 when administered orally; format: functional; details: po
Bacteroides fragilis [11] = test: In vitro antimicrobial activity against anaerobic bacteria bacteroides fragilis 1877; format: functional
Staphylococcus aureus [12] = test: In vitro antimicrobial activity against aerobic bacteria Staphylococcus aureus V140,; format: functional
Bacteroides fragilis [13] = test: In vitro antimicrobial activity against anaerobic bacteria bacteroides fragilis 111; format: functional
Streptococcus [14] = test: In vitro antimicrobial activity against aerobic bacteria Streptococcus D 2041; format: functional
Collinsella aerofaciens = test: In vitro antimicrobial activity against anaerobic bacteria eubacterium aerofaciens 1235; format: functional
[15] = tested on: Staphylococcus epidermidis; test: In vitro antimicrobial activity against aerobic bacteria Streptococcus epi 222; format: functional
Streptococcus [16] = test: In vitro antimicrobial activity against aerobic bacteria Streptococcus B 5; format: functional
[17] = tested on: Staphylococcus epidermidis; test: In vitro antimicrobial activity against aerobic bacteria Streptococcus epi 270; format: functional
Bacteroides fragilis [18] = test: In vitro antimicrobial activity against anaerobic bacteria bacteroides fragilis 1936B,; format: functional
[19] = tested on: Bacteroides thetaiotaomicron; test: In vitro antimicrobial activity against anaerobic bacteria bacteroides thetaiotaomicron 1438; format: functional
[20] = In vitro antimicrobial activity against anaerobic bacteria peptostreptococcus intermedius 1264; format: functional
Chlamydia trachomatis = test: In vitro antimicrobial activity against chlamydia trachomatis.; format: functional
Streptococcus [21] = test: In vitro antimicrobial activity against aerobic bacteria Streptococcus C 24; format: functional
[22] = tested on: Peptoniphilus asaccharolyticus; test: In vitro antimicrobial activity against anaerobic bacteria peptococcus asaccharolyticus 1302; format: functional
Haemophilus influenzae [23] = test: In vitro antimicrobial activity against aerobic bacteria Haemophilus influenzae 465; format: functional
[24] = tested on: Prevotella melaninogenica; test: In vitro antimicrobial activity against anaerobic bacteria bacteroides melaninogenicus 2736; format: functional
[25] = tested on: Prevotella melaninogenica; test: In vitro antimicrobial activity against anaerobic bacteria bacteroides melaninogenicus 1856,; format: functional
Streptococcus [26] = test: In vitro antimicrobial activity against aerobic bacteria Streptococcus D 9960; format: functional
Staphylococcus aureus [27] = test: In vitro antimicrobial activity against aerobic bacteria Staphylococcus aureus 513E; format: functional
Streptococcus pyogenes [28] = test: Antimicrobial activity against Streptococcus pyogenes C203; format: functional
Staphylococcus aureus [29] = test: In vitro antimicrobial activity against aerobic bacteria Staphylococcus aureus X400; format: functional
Streptococcus [30] = test: In vitro antimicrobial activity against aerobic bacteria Streptococcus G Kruder; format: functional; details: Streptococcus; read-out: MIC
Eikenella corrodens = test: In vitro antimicrobial activity against anaerobic bacteria bacteroides corrodens 1874; format: functional
Streptococcus pyogenes [31] = test: In vivo effective dose against Streptococcus pyogenes C203 when administered sc; format: functional
Haemophilus influenzae [32] = test: In vitro antimicrobial activity against aerobic bacteria Haemophilus influenzae 76; format: functional
[33] = tested on: Peptostreptococcus anaerobius; test: In vitro antimicrobial activity against anaerobic bacteria eubacterium peptostreptococcus anaerobius 1428,; format: functional
Fusobacterium = test: In vitro antimicrobial activity against anaerobic bacteria fusobacterium symbiosum 1470; format: functional
[34] = tested on: Fusobacterium necrophorum; test: In vitro antimicrobial activity against anaerobic bacteria usobacterium necrophorum 6054A; format: functional
Streptococcus pneumoniae [35] = test: In vitro antimicrobial activity against aerobic bacteria Streptococcus pneumoniae B1-438; format: functional, streptococcus pneum
Anaerococcus prevotii = test: In vitro antimicrobial activity against anaerobic bacteria peptococcus prevoti 1281; format: functional
Streptococcus pyogenes [36] = test: In vivo effective dose against Streptococcus pyogenes C203 when administered orally; format: functional; details: po
[37] = tested on: Haemophilus parainfluenzae; test: In vitro antimicrobial activity against aerobic bacteria Haemophilus parainfluenzae 9796; format: functional
Cutibacterium acnes = test: In vitro antimicrobial activity against anaerobic bacteria propionibacterium acnes 79; format: functional
Streptococcus [38] = test: In vitro antimicrobial activity against aerobic bacteria Streptococcus D 8043; format: functional
Staphylococcus aureus [39] = test: In vitro antimicrobial activity against aerobic bacteria Staphylococcus aureus V41; format: functional
Clostridioides difficile = test: In vitro antimicrobial activity against anaerobic bacteria Clostridium difficile 2994; format: functional
Streptococcus sanguinis = test: In vitro antimicrobial activity against aerobic bacteria Streptococcus sanguis MX132; format: functional
Haemophilus influenzae [40] = test: In vitro antimicrobial activity against aerobic bacteria Haemophilus influenzae MX366,; format: functional
Streptococcus [41] = test: In vitro antimicrobial activity against aerobic bacteria Streptococcus B 8; format: functional
Clostridium septicum = test: In vitro antimicrobial activity against anaerobic bacteria clostridium septicum 1128; format: functional
Phocaeicola vulgatus = test: In vitro antimicrobial activity against anaerobic bacteria bacteroides vulgatus 1211; format: functional
Enterococcus faecium = test: In vitro antimicrobial activity against Streptococcus faecium X66; format: functional, streptococcus fae-cium
Staphylococcus aureus [42] = test: In vitro antimicrobial activity against aerobic bacteria Staphylococcus aureus V135; format: functional
Clostridium perfringens = test: In vitro antimicrobial activity against anaerobic bacteria clostridium perfringens 81,; format: functional
Streptococcus viridans = test: In vitro antimicrobial activity against aerobic bacteria Streptococcus viridans 9943; format: functional

CC[C@H]1OC(=O)C[C@@H](O)[C@H](C)[C@@H](O[C@@H]2O[C@H](C)[C@@H](O[C@H]3C[C@@](C)(O)[C@@H](O)[C@H](C)O3)[C@H](N(C)C)[C@H]2O)[C@@H](C)C[C@@H](C)C(=O)/C=C/C(C)=C/[C@@H]1CO[C@@H]1O[C@H](C)[C@@H](O)[C@@H](OC)[C@H]1OC [DEFORMYLTYLOSIN]
128 µg/mL: MIC (Haemophilus influenzae [2])
32 µg/mL: MIC (Streptococcus pneumoniae [8])
1 µg/mL: MIC (Streptococcus pyogenes [3]) | MIC (Streptococcus pyogenes [6]) | MIC [9]
2 mg/kg: ED50 (Streptococcus pyogenes [1]) | ED50 (Streptococcus pyogenes [7])
0.5 µg/mL: MIC (Staphylococcus aureus [5])
12 mg/kg: ED50 (Streptococcus pyogenes [4]) | ED50 (Streptococcus pyogenes [10])

CC[C@H]1OC(=O)C[C@@H](O)[C@H](C)[C@@H](O[C@@H]2O[C@H](C)[C@@H](O[C@H]3C[C@@](C)(O)[C@@H](O)[C@H](C)O3)[C@H](N(C)C)[C@H]2O)[C@@H](CC=O)C[C@@H](C)C(=O)/C=C/C(C)=C/[C@@H]1CO
8 µg/mL: MIC (Haemophilus influenzae [23]) | MIC (Anaerococcus prevotii) | MIC [37]
2 µg/mL: MIC (Staphylococcus aureus [12]) | MIC (Bacteroides fragilis [13]) | MIC (Bacteroides fragilis [18]) | MIC [19] | MIC [24] | MIC (Staphylococcus aureus [29]) | MIC (Eikenella corrodens) | MIC (Haemophilus influenzae [40]) | MIC (Phocaeicola vulgatus) | MIC (Staphylococcus aureus [42])
0.5 µg/mL: MIC (Streptococcus [14]) | MIC (Streptococcus [16]) | MIC [25] | MIC (Fusobacterium) | MIC (Streptococcus [38]) | MIC (Streptococcus pneumoniae [8]) | MIC (Clostridium septicum) | MIC (Clostridium perfringens)
1.9 mg/kg: ED50 (Streptococcus pyogenes [31])
0.25 µg/mL: MIC [15] | MIC (Streptococcus pyogenes [3]) | MIC [20] | MIC (Streptococcus [21]) | MIC (Streptococcus pyogenes [28]) | MIC (Streptococcus [30]) | MIC (Cutibacterium acnes) | MIC (Streptococcus sanguinis) | MIC (Streptococcus [41])
> 128 µg/mL: MIC [17] | MIC (Streptococcus viridans)
4 µg/mL: MIC (Bacteroides fragilis [11]) | MIC (Haemophilus influenzae [2]) | MIC (Haemophilus influenzae [32]) | MIC [33]
0.12 µg/mL: MIC (Collinsella aerofaciens) | MIC [34]
128 µg/mL: MIC (Streptococcus pneumoniae [35])
1 µg/mL: MIC (Chlamydia trachomatis) | MIC (Staphylococcus aureus [5]) | MIC (Streptococcus [26]) | MIC (Staphylococcus aureus [27]) | MIC (Staphylococcus aureus [39]) | MIC (Clostridioides difficile) | MIC [9] | MIC (Enterococcus faecium)
< 0.03 µg/mL: MIC [22]
82 mg/kg: ED50 (Streptococcus pyogenes [36])
